Results collected from several papers.
CDK4 with cyclin D3: Cyclin-dependent kinase 4, with cyclin D3 (CDK4, Homo sapiens, UniProt P11802)
CDK4 with cyclin D1: Cyclin-dependent kinase 4, with cyclin D1 (CDK4, Homo sapiens, UniProt P11802)
CDK4: Cyclin-dependent kinase 4 (CDK4, Homo sapiens, UniProt P11802)

C[C@@H]1CN(c2cc(-c3nn(C)c4ccc(OC5(C)CC5)cc34)ncn2)C[C@H](C)O1 — remaining binding (CDK4 with cyclin D3; cell-free assay; competition with immobilised ligand; 1 µM): 71%
N[C@@H]1CCN(c2nccc(-c3cnn4ncccc34)n2)C1 — remaining binding (CDK4 with cyclin D1; binding; 1 µM): 100%
COc1cnc(Nc2cccc(S(N)(=O)=O)c2)nc1N1CCN(c2ccccc2)C(=O)C1 — remaining binding (CDK4 with cyclin D1; binding; competition with immobilised ligand; 1 µM): 100%
O=S(=O)(NC1CCC(c2cc(F)ccc2F)(S(=O)(=O)c2ccc(Cl)cc2)CC1)C(F)(F)F (stereo not drawn) — remaining binding (CDK4 with cyclin D3; cell-free assay; competition with immobilised ligand; 1 µM): 91%
O=C(NCCCN1CCOCC1)c1ccc(Nc2nccc(-c3cc4ccccc4s3)n2)cc1 — remaining binding (CDK4; binding; competition with immobilised ligand; 1 µM): 55%
C[C@@H]1CCN(c2nccc(-c3cnn4ncccc34)n2)C1 — remaining binding (CDK4 with cyclin D1; binding; 1 µM): 88%
C[C@@H](c1ccc(-n2cnc3c(N)ncnc32)cc1)N1CCc2nn(C)c(Cc3ccccc3)c2C1=O — remaining binding (CDK4; binding; competition with immobilised ligand; 0.1 µM): 85%
O=C(c1ccc(Nc2ncc(Cl)c(-c3ccc(Cl)s3)n2)cc1)N1CCC(N2CCCC2)CC1 — remaining binding (CDK4 with cyclin D1; binding; competition with immobilised ligand; 1 µM): 0.1%
COc1ncc2cc3ccccc3nc2c1C#N — remaining binding (CDK4 with cyclin D3; cell-free assay; competition with immobilised ligand; 5 µM): 100%
CN(C)CC#Cc1ccc(OCCCc2sc(N3CCc4cccc(C(=O)Nc5nc6ccccc6s5)c4C3)nc2C(=O)O)c(F)c1 — remaining binding (CDK4; cell-free assay; competition with immobilised ligand; 1 µM): 100%
F[C@@H]1CCN(c2nccc(-c3cnn4ncccc34)n2)C1 — remaining binding (CDK4 with cyclin D3; binding; 1 µM): 92%
Cc1nccc(COC(=O)N2C[C@@H]3[C@@H](CNC(=O)c4ccc5[nH]nnc5c4)[C@@H]3C2)n1 — remaining binding (CDK4 with cyclin D3; cell-free assay; competition with immobilised ligand; 1 µM): 78%
O=C(NCCCN1CCOCC1)c1ccc(Nc2ncc(Cl)c(-c3ccc(Cl)s3)n2)cc1 — remaining binding (CDK4; binding; competition with immobilised ligand; 1 µM): 50%
CNC(=O)c1ccc(Nc2ncc(C(F)(F)F)c(NCc3nccnc3N(C)S(C)(=O)=O)n2)cc1 — remaining binding (CDK4; cell-free assay; competition with immobilised ligand; 0.1 µM): 100%
c1cnn2ncc(-c3ccnc(N4CCC45COC5)n3)c2c1 — remaining binding (CDK4 with cyclin D1; binding; 1 µM): 81%
FC(F)(F)Oc1cccc(-c2cnc3ccc(-c4ccncc4)nn23)c1 — remaining binding (CDK4 with cyclin D3; cell-free assay; competition with immobilised ligand; 5 µM): 57%
CNC(=O)[C@@H]1CC[C@@H](n2c(-c3ccc4cnccc4c3)nc3ccc(C(=O)NCc4cccc(C(N)=O)c4)cc32)C1 — remaining binding (CDK4 with cyclin D3; binding; competition with immobilised ligand; 1 µM): 100%
CN(c1nccc(-c2cnn3ncccc23)n1)C1CC1 — remaining binding (CDK4 with cyclin D3; binding; 1 µM): 100%
O=C(c1ccc(Nc2ncc(Cl)c(-c3cc4ccccc4s3)n2)cc1)N1CCC(N2CCCC2)CC1 — remaining binding (CDK4 with cyclin D3; binding; competition with immobilised ligand; 1 µM): 0.8%
O=C(Nc1c[nH]nc1C(=O)NC1CCNCC1)c1cc(F)cc(F)c1 — remaining binding (CDK4 with cyclin D3; binding; competition with immobilised ligand; 1 µM): 98%
CCN1CCN(Cc2ccc(C(=O)Nc3ccc(C)c(Oc4ccc5c(c4)CC(=O)N5)c3)cc2C(F)(F)F)CC1 — remaining binding (CDK4 with cyclin D1; binding; competition with immobilised ligand; 1 µM): 79%
Cc1nc(N2CC[C@@H](O)C2)ncc1-c1cc(C(F)(F)F)cc2[nH]ncc12 — remaining binding (CDK4; binding; competition with immobilised ligand; 1 µM): 63%
O=C(c1ccc(Nc2nccc(-c3cc4ccccc4s3)n2)cc1)N1CCC(N2CCCC2)CC1 — remaining binding (CDK4 with cyclin D3; binding; competition with immobilised ligand; 1 µM): 18%
CN(C)c1ncc(F)c(-c2cnn3ncccc23)n1 — remaining binding (CDK4 with cyclin D3; binding; 1 µM): 91%
N#CC1(c2ccccn2)CCN(Cc2cc(C(=O)N3CCCC3)c(=O)n3ccccc23)CC1 — remaining binding (CDK4 with cyclin D1; cell-free assay; competition with immobilised ligand; 1 µM): 100%
Nc1ncc2c(n1)-c1c([nH]c3ccc(C#CC4CC4)cc13)CCCC2 — remaining binding (CDK4 with cyclin D1; binding; competition with immobilised ligand; 1 µM): 93%
O=C(NCC1CCOCC1)c1n[nH]cc1NC(=O)c1c(F)cccc1F — remaining binding (CDK4 with cyclin D1; binding; competition with immobilised ligand; 1 µM): 47%
c1cncc(-c2cccc(Nc3nccc(NC4CCCCC4)n3)c2)c1 — remaining binding (CDK4 with cyclin D3; binding; competition with immobilised ligand; 10 µM): 86%
Cc1cnc(Nc2ccc(C(=O)N3CCC(N4CCCC4)CC3)cc2)nc1-c1cc2ccccc2s1 — remaining binding (CDK4; binding; competition with immobilised ligand; 1 µM): 40%
CNCc1ccccc1-c1csc([C@H](C)Nc2nc(C)nc3cc(OC)c(OC)cc23)c1 — remaining binding (CDK4 with cyclin D3; cell-free assay; competition with immobilised ligand; 1 µM): 96%
COc1cnc(Nc2cccc(S(N)(=O)=O)c2)nc1N1CCN(c2ccccc2)CC1 — remaining binding (CDK4; binding; competition with immobilised ligand; 1 µM): 76%
C=CC(=O)N1CCC(C(=O)NCC(=O)N2CCN(c3nc(-c4cnc(N)nc4C(F)F)nc(N4CCOCC4)n3)CC2)CC1 — remaining binding (CDK4 with cyclin D3; binding; competition with immobilised ligand; 1 µM): 100%
CC1CCCN1c1nccc(-c2cnn3ncccc23)n1 (stereo not drawn) — remaining binding (CDK4 with cyclin D3; binding; 1 µM): 100%
